Screens deposited in PubChem BioAssay by several laboratories.
An excerpt weighted towards active compounds, which were near 2.3% of everything screened.
CTSL1 counter – cathepsin L1 inhibition, PFM18AAP counter-screen; recombinant F. hepatica cathepsin L1, Z-Leu-Arg-MCA fluorescence; inhibition, % at 5.96 µM; 300,000 compounds, 0.49% hits; AID 1906;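 active = inhibition above the mean of all tested compounds plus 3 SD, set per screening campaign, cut at about 17% in these data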;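 note: 0% = plate median of test compound wells and 100% = 1 µM Z-Phe-Ala-diazomethylketone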
UBC13 inh – human UBC13 polyubiquitination inhibition; P61088; UBC13 polyubiquitin chain formation, TR-FRET; inhibition, % at 20 µM; 330,000 compounds, 0.47% hits; in the data active = inhibition above about 45%, passing the limit was not always enough; inconclusive = no clear call, values can overlap the other calls
PREPL inhibitor – human PREPL enzyme inhibition. Q4J6C6. inhibition, % at 5.96 µM. AID 2751. 320,000 compounds, 0.68% hits. recombinant PREPL, fluorescence polarization activity-based probe; in the data active = inhibition above about 43%;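 note: 0% = enzyme with DMSO and 100% = wells lacking enzyme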
Target sequence (Q4J6C6 whole entry, looked up): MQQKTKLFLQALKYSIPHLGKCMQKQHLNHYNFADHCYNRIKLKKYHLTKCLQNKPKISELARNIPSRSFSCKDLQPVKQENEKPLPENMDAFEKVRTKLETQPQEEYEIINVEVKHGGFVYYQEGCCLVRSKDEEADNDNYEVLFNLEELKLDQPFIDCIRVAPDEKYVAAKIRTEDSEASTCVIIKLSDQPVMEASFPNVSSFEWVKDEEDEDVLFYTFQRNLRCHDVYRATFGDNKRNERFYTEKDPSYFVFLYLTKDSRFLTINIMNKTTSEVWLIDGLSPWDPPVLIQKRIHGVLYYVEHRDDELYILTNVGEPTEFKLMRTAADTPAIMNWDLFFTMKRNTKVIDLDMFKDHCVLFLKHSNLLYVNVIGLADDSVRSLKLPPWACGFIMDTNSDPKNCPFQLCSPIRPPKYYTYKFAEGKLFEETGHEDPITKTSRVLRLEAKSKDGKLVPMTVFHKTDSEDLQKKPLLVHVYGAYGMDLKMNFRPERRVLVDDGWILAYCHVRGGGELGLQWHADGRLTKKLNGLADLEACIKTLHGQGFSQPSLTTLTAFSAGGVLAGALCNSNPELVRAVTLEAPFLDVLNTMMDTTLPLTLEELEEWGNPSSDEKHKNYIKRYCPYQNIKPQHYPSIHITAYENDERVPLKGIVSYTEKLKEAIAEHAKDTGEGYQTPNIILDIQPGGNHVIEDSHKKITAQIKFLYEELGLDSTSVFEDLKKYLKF
UCH37 DUB inh – inhibitors of human deubiquitinating enzyme UCH37 | Q9Y5K5 | purified proteasome/UCH37, Ub-AMC cleavage fluorescence | inhibition, % (no concentration beside the values) | 330,000 compounds, 0.33% hits | AID 588478;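 active = mean inhibition over replicate wells above about 20%, limit read from the data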;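 note: 0% = compound-free wells with enzyme and 100% = wells lacking proteasome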
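Assay system: Proteasome-bound UCH37. Buffer or medium: pH 7.4 Tris-HCl (50 mM) with ovalbumin, ATP-MgCl2, DTT. Incubation: 30 min preincubation with enzyme, 25 min cleavage at room temperature. Measured by: fluorescence, ex 355 nm, em 460 nm. Read-out basis: percent inhibition. Control set: wells without proteasome as full block, compound-free enzyme plus substrate as uninhibited.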
PP1 counter – blocks human PP1-alpha phosphatase, a PP5 counter-screen; P62136; purified PP1alpha, OMFP fluorescence; inhibition, % at 6.7 µM; 320,000 compounds, 0.9% hits;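 active = inhibition above the mean inhibition of all tested compounds plus 3 SD, computed separately for each screening campaign, cut at about 15% in these data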
PP5 inh – inhibitors of human protein phosphatase 5 (PP5); inhibition, % at 6.7 µM; P53041; AID 1987; purified PP5c, OMFP substrate fluorescence; 320,000 compounds, 0.18% hits;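 active = inhibition above the campaign's mean inhibition across all tested compounds plus 3 SD, cut at about 9.5% in these data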;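 note: 0% = DMSO only and 100% = 100 µM cantharidin control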
Casp3 UBC13 ctr – counter-screen for UBC13 inhibitors: human caspase-3 inhibition; shares compounds with UBC13 inh; Recombinant caspase-3, Caspase-Glo 3/7 luminescence, 60 min; inhibition, % at 20 µM; 1,400 compounds, 4% hits;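 active = mean inhibition across replicates above about 26%, limit read from the data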;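 note: plate controls were DMSO with caspase-3 for no effect and DMSO wells lacking enzyme for full effect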
UBC13 confirm – confirmation of human UBC13 polyubiquitin inhibitors | shares compounds with UBC13 inh | UBC13 polyubiquitination, TR-FRET, biochemical | inhibition, % at 10 µM | 1,400 compounds, 68% hits | AID 488859; in the data active = inhibition above about 45%; inconclusive = no clear call, values can overlap the other calls
* = called active by the depositor; ? = inconclusive; · = no result given.

SMILES | CTSL1 counter | UBC13 inh | PREPL inhibitor | UCH37 DUB inh | PP1 counter | PP5 inh | Casp3 UBC13 ctr | UBC13 confirm
COc1ccc(C(CNC(=O)c2cc3c(s2)CCC(C)C3)N2CCCC2)cc1 (stereo not drawn) | · | 59* | 9 | 0 | 5 | 4 | -3 | 42
CC(=O)Nc1ccc(-c2csc(NN=Cc3ccncc3)n2)cc1 | · | · | · | 2 | · | · | · | ·
CCOc1ccc2nc(NC3=NC(C)(C)C=C(C)N3)nc(C)c2c1 | -4 | 57* | 16 | -14 | -1 | 2 | 2 | 64*
Cc1n[nH]c(=O)nc1NN=Cc1ccco1 | · | · | · | 17 | · | · | · | ·
O=C(CCCn1c(=S)[nH]c2ccc(Br)cc2c1=O)N1CCN(c2ccccn2)CC1 | 0 | 45* | -156 | 4 | -3 | 3 | -2 | 44
COc1ccc(C(=O)Nn2c(SCC(=O)NCc3ccco3)nc3ccccc3c2=O)cc1 | 0 | 71* | -6 | 1 | 0 | -1 | 25 | 74*
O=C(COc1cccc([N+](=O)[O-])c1)NN=Cc1ccco1 | · | · | · | 1 | · | · | · | ·
CCOc1ccc(N(C(=O)c2snc(C(N)=O)c2N)C(CC)C(=O)NC2CCCC2)cc1 (stereo not drawn) | 3 | 78* | -1 | · | 0 | 2 | 3 | 82*
Cc1ccc(CNC(=O)CSc2ncc(C(=O)Nc3ccccc3)c(=O)n2C)cc1 | 8 | 55* | -7 | -141 | 0 | 0 | 95* | 63*
CC(C)OCCCNc1nc2c(-c3ccccc3)nnn2c2ccccc12 | 0 | 46* | -1 | -275 | -2 | -2 | -4 | 41
COc1ccc(C)c2sc(N(CCCN(C)C)C(=O)c3ccc(S(=O)(=O)N(C)C)cc3)nc12 | -2 | 49* | 8 | 4 | -6 | 1 | -5 | 54*
CC(=NNC(=O)c1ccccc1)c1ccc(NC(=O)c2cccs2)cc1 | · | · | · | 1 | · | · | · | ·
CCN1CCN(Cc2ccc(NC(=O)c3ccc(C)c(NC(=O)c4c[nH]c5cc(C(F)(F)F)ccc5c4=O)c3)cc2C(F)(F)F)CC1 | -2 | 108* | -16 | 4 | 5 | 2 | -5 | 100*
COc1ccc(C(=O)OCC(=O)NC2CCCCCC2)cc1OC | · | 66* | 6 | 1 | -2 | 2 | 1 | 5
CC(=NNC(=O)c1ccccc1O)C1CC1 | · | · | · | -101 | · | · | · | ·
COc1cc(C=NNC(=O)c2cccc([N+](=O)[O-])c2)ccc1OCc1ccc(C)cc1 | · | · | · | 2 | · | · | · | ·
N#Cc1c(C#N)c(O)c2ccccc2c1O | -4 | -7 | 1 | -39 | 0 | 2 | · | ·
COc1cc(OC)cc(C(=O)Oc2ccc(C=NNc3nc4ccccc4s3)cc2OC)c1 | · | · | · | -17 | · | · | · | ·
O=C(CCCCCn1c(SCc2ccncc2)nc2ccccc2c1=O)NCc1ccco1 | 0 | 69* | 14 | 2 | 1 | 2 | -3 | 47*
CCC(C)N(CCNC(=O)c1ccc2c(c1)NC(=O)c1ccccc1S2)C1CCCCC1 (stereo not drawn) | -4 | 52* | 14 | 7 | 2 | 2 | -2 | 70*
CC(C)(C)c1ccc(S(=O)(=O)/N=C2\C=C(NS(=O)(=O)c3ccccc3)C(=O)c3ccccc32)cc1 | -4 | -81 | 7 | · | 2 | 2 | · | ·
CC(C)Cn1cc(C(=O)NC2CCN(Cc3ccccc3)CC2)c2c3ccccc3n(C)c2c1=O | -1 | 68* | 20 | · | -3 | 1 | -2 | 45
Oc1ccc(N=Nc2c(O)ccc3ccccc23)cc1 | 3 | -115 | 22 | 11 | 1 | 5 | · | ·
COc1ccccc1NC(=O)Nc1nc(C(C)(C)C)cs1 | 1 | 53* | -1 | 5 | -1 | 4 | -2 | 55*
Cn1cc([N+](=O)[O-])c(C(=O)NN=Cc2ccc3c(c2)OCO3)n1 | · | · | · | 9 | · | · | · | ·
SMILES | CTSL1 counter | UBC13 inh | PREPL inhibitor | UCH37 DUB inh | PP1 counter | PP5 inh | Casp3 UBC13 ctr | UBC13 confirm
O=C(CCCCCn1c(=O)[nH]c2ccccc2c1=O)NCCCN1CCN(c2ccccc2F)CC1 | -2 | 63* | 3 | 1 | -5 | 6 | -1 | 53*
Cc1c(NC(=O)CCCN2C(=O)c3cccc4cccc(c34)C2=O)c(=O)n(-c2ccccc2)n1C | 5 | 81* | 11 | -15 | 10 | 1 | 3 | 94*
O=C1C2CC=C(Cl)CC2C(=O)N1CCN1CCOCC1 (stereo not drawn) | -5 | -6 | -15 | 7 | -4 | 1 | · | ·
COc1cc(NC(=O)CSc2nnc(-c3cc(C)on3)o2)cc(OC)c1 | 1 | 1 | 14 | 0 | -4 | -6 | · | ·
COc1cc(C(=O)Oc2ccccc2C=NNC(=O)c2ccc(Cl)cc2)cc(OC)c1OC | · | · | · | -6 | · | · | · | ·
Cc1onc(-c2ccccc2)c1C(=O)Nc1cccc2nsnc12 | -2 | 49* | 5 | -16 | -4 | 0 | 1 | 45
Cc1c(NC(=S)NN=Cc2ccc(N(C)C)cc2)c(=O)n(-c2ccccc2)n1C | · | · | · | -73 | · | · | · | ·
O=C(CNC(=O)c1ccncc1)NN=Cc1cc(Br)ccc1OCc1ccccc1 | · | · | · | 3 | · | · | · | ·
O=c1cc(N2CCc3ccccc3C2)[nH]c(=O)n1-c1ccccc1Cl | -4 | -1 | -9 | 13 | 2 | 2 | · | ·
COc1cccc(C=NNC(=O)CNC(=O)CCc2ccccc2)c1O | · | · | · | -3 | · | · | · | ·
O=C(CCNC(=O)c1ccccc1Cl)Nc1nc2ccccc2s1 | -1 | 80* | 10 | 5 | 5 | 0 | 2 | 101*
COc1ccc(C(C(=O)NC2CCCCC2)N(C(=O)CCl)c2ccc(Cl)cc2)cc1 (stereo not drawn) | 3 | -6 | 13 | -1 | 4 | 2 | · | ·
Cc1nn(-c2cccc(Cl)c2)c(Cl)c1C=NNC(=O)c1cccnc1 | · | · | · | 0 | · | · | · | ·
NC(=S)Nc1nc2ccccc2[nH]c1=O | 11 | 60* | 11 | 9 | -3 | 1 | -5 | 64*
Cc1cc(Nc2ccccc2)nc(NCc2ccccc2)n1 | 0 | 46* | -6 | -3 | 9 | 5 | -2 | 50*
O=C(CCc1ccccc1)NNC(=O)c1ccccn1 | 0 | 50* | -5 | 2 | -1 | 0 | 2 | 64*
CS(=O)(=O)Nc1ccc(C2=NN(C(=O)c3ccccc3)C(c3cccs3)C2)cc1 (stereo not drawn) | -1 | 6 | -11 | 3 | 4 | 1 | · | ·
NNC(=O)c1oc2nc(-c3ccccc3)cc(-c3ccccc3)c2c1N | -3 | -5 | 6 | -4 | -1 | 3 | · | ·
CC(C(O)=C(C#N)c1nc2ccccc2n1C)N1C(=O)c2ccccc2C1=O (stereo not drawn) | · | · | · | 0 | · | · | · | ·
CCN(CC)c1ccc(C=NNC(=O)OC(C)(C)C)cc1 | · | · | · | -45 | · | · | · | ·
